Published values from different studies.
Protocols differ between the studies behind these lines.
Oprk1: Kappa-type opioid receptor (Oprk1, Mus musculus, UniProt P33534)
SLC6A2: Sodium-dependent noradrenaline transporter (SLC6A2, Homo sapiens, UniProt P23975)
MPO: Myeloperoxidase (MPO, Homo sapiens, UniProt P05164)

CC(C)[C@@H](CN1CCc2ccccc2C1)NC(=O)C=Cc1ccccc1  inhibition (Oprk1; ligand displacement, radioligand; 10 µM): 22.7%
C#Cc1cc(-c2cc(Nc3nc(N[C@@H](C)c4ccc(F)cn4)ncc3Cl)n[nH]2)ccc1C=O  inhibition (Interferon-induced, double-stranded RNA-activated protein kinase (EIF2AK2, Homo sapiens, UniProt P19525); enzyme activity, inhibitor; 0.2 µM): 7.44%
OC[C@@]12C[C@@H]1[C@@H](n1cnc3c(NCCCCCCc4ccccc4)nc(I)nc31)[C@H](O)[C@@H]2O  inhibition (SLC6A2; ligand displacement, radioligand; 10 µM): 52%
CC(C)[C@H](CN1CCc2ccccc2C1)NC(=O)c1c(Cl)cncc1Cl  inhibition (Oprk1; ligand displacement, radioligand; 10 µM): 69.4%
Cc1cc(O)c(-c2ccc([C@@H](C)CN(C)C)cc2)c2c1[nH]c(=O)c1sccc12  inhibition (RPS6KC1 (Homo sapiens, UniProt Q96S38); cell-free assay, inhibitor; 0.1 µM, lysate): 5.19%
CC(C)[C@H](CN1CCc2ccccc2C1)NC(=O)c1ccc(F)cc1  inhibition (Oprk1; ligand displacement, radioligand; 10 µM): 88.7%
CCOC(=O)[C@@]12C[C@@H]1[C@@H](n1cnc3c(NCc4cccc(Cl)c4)nc(C#Cc4ccc(Cl)s4)nc31)[C@H](O)[C@@H]2O  inhibition (SLC6A2; ligand displacement, radioligand; 10 µM): 78%
COc1ccc(C(=O)NC2CCCc3c2[nH]c2c(Cl)cccc32)cc1OC (stereo not shown)  inhibition (Cysteinyl leukotriene receptor 1 (CYSLTR1, Homo sapiens, UniProt Q9Y271); calcium signal, antagonist; HEK293; 33 µM): ~41%
OC[C@@]12C[C@@H]1[C@@H](n1cnc3c(N[C@@H](C4CCC4)C4CC4)nc(C#Cc4ccc(Cl)s4)nc31)[C@H](O)[C@@H]2O  inhibition (SLC6A2; ligand displacement, radioligand; 10 µM): 90%
COc1ccc(Cl)cc1-c1cc(=O)[nH]c(=S)n1CC(N)=O  inhibition (MPO; enzyme activity, inhibitor, fluorescence; 30 µM): 98.3%
CC(C)[C@H](CN1CCc2ccccc2C1)NC(=O)c1cccc(-c2ccccc2)c1  inhibition (Oprk1; ligand displacement, radioligand; 10 µM): 72.2%
N#CC[C@@]12C[C@@H]1[C@@H](n1cnc3c(NC4CC4)nc(C#Cc4ccc(Cl)s4)nc31)[C@H](O)[C@@H]2O  inhibition (SLC6A2; ligand displacement, radioligand; 10 µM): 28%
Cc1cc(F)cc2c(CCC(=O)N[C@@H]3C(=O)NC[C@H]3O)c(-c3ccc(F)cc3)[nH]c12  inhibition (Neuronal acetylcholine receptor; alpha3/beta4 (Homo sapiens, UniProt P30926+P32297); cell-free assay; 10 µM): -4%
NC/C(=C\F)COc1cccc(Cn2c(=S)[nH]c(=O)c3[nH]cnc32)c1  inhibition (MPO; enzyme activity, inhibitor, fluorescence; 0.3704 µM): 98.6%
CC(C)[C@@H](CN1CCc2ccccc2C1)NC(=O)c1cccc(-c2cccc(C#N)c2)c1  inhibition (Oprk1; ligand displacement, radioligand; 10 µM): 80.6%
CCOC(=O)[C@@]12C[C@@H]1[C@@H](n1cnc3c(NCCCCCCc4ccccc4)nc(I)nc31)[C@H](O)[C@@H]2O  inhibition (SLC6A2; ligand displacement, radioligand; 10 µM): 52%
CC(C)[C@H](CN1CCc2ccccc2C1)NC(=O)c1ccc([N+](=O)[O-])s1  inhibition (Oprk1; ligand displacement, radioligand; 10 µM): 64.5%
CC(C)OCCn1c(=S)[nH]c(=O)c2[nH]ccc21  inhibition (MPO; enzyme activity, inhibitor, fluorescence; 0.1852 µM): 82.5%
CCOC(=O)C12CC1C(n1ccc3c(NCCCc4ccccc4)nc(C#Cc4ccc(Cl)s4)nc31)C(O)C2O (stereo not shown)  inhibition (SLC6A2; ligand displacement, radioligand; 10 µM): 50%
